From PubChem BioAssay
G6PDH counter = L. mesenteroides G6PDH inhibitors, counter-screen for G6PDH-coupled screening assays, biochemical, Leuconostoc mesenteroides enzyme. inhibition, % at 5 µM. glucose-6-phosphate dehydrogenase [Leuconostoc mesenteroides]. 200,000 compounds, 0.12% hits. AID 1020, 2008. Purified L. mesenteroides G6PDH, diaphorase/resazurin coupled fluorescence, 45 min; in the data active = inhibition above about 50%
PfGluPho inh = PfG6PD enzyme inhibitors, primary screen, biochemical, fluorescence intensity, uHTS. glucose-6-phosphate dehydrogenase-6-phosphogluconolactonase (Plasmodium falciparum 3D7). PfGluPho enzyme, NADPH resazurin-diaphorase fluorescence. inhibition, % at 20 µM. 350,000 compounds, 0.78% hits. AID 504690, 2011;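 active = inhibition reaching at least a set limit at 20 µM in the primary screen, cut at about 59% in these data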;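 also: 0% = DMSO wells with substrate and 100% = DMSO wells lacking glucose-6-phosphate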
HKDC1 inhibitor = HKDC1 hexokinase inhibitors, primary screen, biochemical, fluorescence, uHTS | inhibition, % at 20 µM | recombinant HKDC1, G6PDH/diaphorase resazurin coupled fluorescence | Q2TB90 | 340,000 compounds, 0.16% hits;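 active = inhibition above about 35% when tested at 20 µM, limit read from the data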;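 also: plate controls were DMSO wells with enzyme for no effect and DMSO wells lacking enzyme for full effect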
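Assay system – recombinant HKDC1 (HK5) hexokinase enzyme, produced in-house · Input – HKDC1 at 5 µg/mL · Reagent – glucose plus 1 mM ATP as hexokinase substrates · Timing – 90 min reaction incubation at room temperature, dark · Measured by – G6PDH/diaphorase-coupled fluorescence, 1 mM NADP, 100 µM resazurin, 525/613 nm · Benchmarks – DMSO-enzyme wells negative, buffer-substituted wells positive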
Diaphorase inh = diaphorase inhibitors and chemical oxidizers, primary screen, counter-screen for diaphorase-coupled primary assays, biochemical, uHTS, resorufin fluorescence; diaphorase resazurin-to-resorufin fluorescence, NADH, 16 min; bacterial (C. kluyveri) enzyme, not human; AID 1217, 2008; 190,000 compounds, 0.69% hits; inhibition, % at 20 µM;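 active = primary screen inhibition at 20 µM above a set limit, cut at about 50% in these data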;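 also: plate controls were DMSO with full reaction for no effect and wells lacking NADH for full effect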
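System: Diaphorase enzyme from Clostridium kluyveri | Amount: Enzyme working solution with 0.14 U/mL diaphorase | Benchmarks: No-NADH positive control and DMSO neutral control | Signal: Fluorescence of resorufin formed from resazurin, Ex 544/Em 590 nm | Schedule: 16-min room-temperature incubation before reading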
Diaphorase act = compounds boosting diaphorase resazurin reduction – biochemical, uHTS, resorufin fluorescence, counter-screen for diaphorase-coupled primary assays, primary screen | 190,000 compounds, 0.005% hits | Diaphorase/resazurin coupled assay, 16 min; stronger effect = higher value; 1 = vehicle wells, 0 = NADH-free wells | activation factor at 20 µM | AID 1229, 2008;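 active = diaphorase activity raised at least twofold by the compound at 20 µM; inactive = activation factor below 2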
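Measured by – red resorufin fluorescence at 544/590 nm excitation/emission · Test system – Clostridium kluyveri diaphorase, purified enzyme · Incubation – reaction time 16 min, room temperature · Buffer or medium – 50 mM HEPES pH 7.4 with 4.542 mM MgCl2, 0.005% Tween 20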
HKDC1 act conf = HKDC1 hexokinase activators, confirmation, biochemical, single concentration; recombinant HKDC1, G6PDH/diaphorase resazurin fluorescence; stronger effect = lower value; inhibition, % at 20 µM; 740 compounds, 14% hits; AID 504708, 2011; shares compounds with HKDC1 inhibitor;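 active = inhibition at or below a set negative limit, negative inhibition meaning the enzyme was activated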
An asterisk follows results filed as active; . = no result given. Shown are actives, neighbours in structure and some others; about 1.3% of the full set was active somewhere.

SMILES | G6PDH counter | PfGluPho inh | HKDC1 inhibitor | Diaphorase inh | Diaphorase act | HKDC1 act conf
COc1cc2c(cc1OC)n(CC(=O)NC1CCCCCC1)n1c(C)cc(=O)nc21 | . | -8 | -1 | . | . | .
S=C1Cc2ccccc2N1 | . | 67* | -303 | . | . | -192*
O=C(CSc1cn(CCNC(=O)c2c(F)cccc2F)c2ccccc12)NCC1CCCO1 (stereo not drawn) | . | 10 | -8 | . | . | .
Cc1ccc(NC2c3ncccc3C(=O)N2c2ccccc2C)cc1C (stereo not drawn) | 0 | 29 | 56* | 21 | 0.8 | 36
CCCCN(CCCC)C(=S)N/N=C/c1c(C)[nH]n(-c2ccccc2)c1=O | -1 | 4 | -41 | 12 | 0.9 | -65*
Cc1ccc(S(=O)(=O)NCC2CCC(C(=O)NCc3cccnc3)CC2)cc1 (stereo not drawn) | 1 | 4 | -4 | 0 | 1 | .
CC[C@@H]1C/C=C\Cc2ccccc2[C@@H](C(=O)C[C@H](O)CC(C)=O)OC1=O | . | 10 | -5 | . | . | .
COc1ccc(CN2C(=O)/C(=C/c3ccc(-c4ccc(Cl)c(C(=O)O)c4)o3)SC2=S)cc1 | 1 | . | . | 36 | 0.6 | .
Cc1nn(-c2ccccc2)c(Cl)c1CN(C(=O)CCl)c1ccc(Cl)cc1 | 3 | -5 | 38* | 18 | 0.8 | 13
CCCc1nc2oc3c(NCCOCCO)ncnc3c2c2c1COC(C)(C)C2 | 0 | 44 | 39* | 35 | 0.6 | 42
Cc1cccc(C(=O)NC(=S)Nc2ccccc2C(F)(F)F)c1 | -10 | 29 | -6 | 16 | 0.8 | .
CCCNC(=O)c1ccccc1NC(=O)COc1cccc2c1OC(C)(C)C2 | . | -5 | -9 | . | . | .
O=C(CN1CCCc2ccccc21)N/N=C/c1ccc(O)cc1O | -26 | -14 | -43 | 19 | 0.8 | -34
CCc1ccccc1Oc1ccc(S(=O)(=O)N2CCN(C)CC2)cn1 | . | -1 | -3 | . | . | .
CCn1c(/C=C/c2ccccc2)nc2ccccc21 | 4 | 56 | -4 | -4 | 1 | .
Cn1cnnc1SC1c2cccc3cccc(c23)C1NS(=O)(=O)c1ccccc1 (stereo not drawn) | 9 | -50 | -49 | 8 | 0.9 | -64*
O=C(NCCOc1ccccc1)c1ccc2c(c1)S(=O)(=O)c1cc(Cl)ccc1C2=O | . | 12 | -3 | . | . | .
O=C(NN1CCOCC1)c1ccc(Cl)c([N+](=O)[O-])c1 | . | 5 | 36* | . | . | -34
O=C(O)c1ccc(S(=O)(=O)/N=C2\C=C(Nc3ccccc3F)C(=O)c3ccccc32)cc1 | . | 93* | 81* | . | . | 76
Cc1ccc(Cn2c(=O)sc3ccccc3c2=O)cc1 | -19 | -5 | -5 | 16 | 0.8 | .
Cc1ccc(C)c(S(=O)(=O)Nc2ccc(O)c3ccccc23)c1 | . | 35 | 48* | . | . | 25
O=C(O)c1ccc2c(c1)C(=O)N(c1cccc(-c3nc4ccccc4s3)c1)C2=O | 4 | -25 | 34 | 46 | 0.5 | -11
O=C(Sc1nnc(-c2ccccc2)o1)N1c2ccccc2Sc2ccccc21 | 1 | 27 | 37* | 24 | 0.8 | -9
Oc1ccc(/C=N/Nc2ncc(Br)cn2)c(O)c1 | 45 | 5 | 39* | 35 | 0.7 | 45
O=C(O)c1cccc(-n2cccc2/C=C2/NC(=O)N(c3cccc(Cl)c3)C2=O)c1 | . | -14 | 2 | . | . | .
C[n+]1c(-c2ccccc2)cc2c(=Cc3ccccc3)c3ccccc3n21 | . | 21 | 42* | . | . | -18
COc1ccc(C(=O)/C=C/c2ccsc2)cc1CSCC(=O)O | . | 0 | 36* | . | . | -10
COc1cc(/C=C2\SC(=Nc3ccc(Cl)c(C(=O)O)c3)NC2=O)c(Br)c(Br)c1O | . | 4 | 40* | . | . | 12
O=C(NC(=S)NNC(=O)c1ccccc1O)c1ccco1 | 6 | -33 | -44 | 37 | 0.6 | 15
